Laboratory results: ChEMBL document CHEMBL4819095, “Development of ciclesonide analogues that block SARS-CoV-2 RNA replication” (Bioorg Med Chem Lett, 2021)
Active and inactive are the calls of the source. The calls are words filed in the database; no cut-off is given here.

Key:
[1] = test system: Vero C1008; assay: Cytotoxicity against African green monkey Vero E6 cells expressing TMPRSS2 assessed as reduction in cell viability upto 40 uM incubated for 18 hrs by LDH assay; assay type: cell-based; settings: chlorocebus sabaeus, vero c1008, 18 h
Procedure, shortened: (§1)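 Vero E6/TMPRSS2 cells exposed for 18 h to compounds at concentrations up to 40 µM. Cytotoxicity read as lactate dehydrogenase (LDH) release. Each independent experiment run in triplicate.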

[2] = test system: SARS-CoV-2; assay: Antiviral activity against SARS-CoV-2 JPN/TY/WK-251 infected in African green monkey Vero E6 cells expressing TMPRSS2 assessed as reduction in viral RNA replication by measuring replication copies assessed per well at 10 uM incubated for 18 hrs by qRT-PCR analysis; assay type: functional, Severe acute respiratory syndrome coronavirus 2
[3] = test system: SARS-CoV-2; assay: Antiviral activity against SARS-CoV-2 JPN/TY/WK-251 infected in African Green monkey Vero E6 cells expressing TMPRSS2 assessed as reduction in viral plaques incubated for 18 hrs by plaque reduction assay; assay type: functional, organism-based; settings: Severe acute respiratory syndrome coronavirus 2, dose 0.625-80 µM
[4] = test system: Vero C1008; assay: Cytotoxicity against African green monkey Vero E6 cells expressing TMPRSS2 assessed as reduction in cell viability at 40 uM incubated for 18 hrs by LDH assay; assay type: cell-based; settings: chlorocebus sabaeus, vero c1008, 18 h; procedure, shortened: as §1
[5] = test system: Vero C1008; assay: Cytotoxicity against African green monkey Vero E6 cells expressing TMPRSS2 assessed as reduction in cell viability at 20 uM incubated for 18 hrs by LDH assay; assay type: cell-based; settings: chlorocebus sabaeus, vero c1008, 18 h; procedure, shortened: as §1
[6] = Severe acute respiratory syndrome coronavirus 2

SMILES	Activity [1]	Activity [2]	Activity [3]	Activity [4]	Activity [2, 6]	Activity [5]
CC(C)C(=O)OCC(=O)[C@@]12O[C@H](C3CCCCC3)O[C@@H]1C[C@H]1[C@@H]3CCC4=CC(=O)C=C[C@]4(C)[C@H]3[C@@H](O)C[C@@]12C [CICLESONIDE]	Non-Toxic	5.2 10^5No_unit	Dose-Dependent Effect			
C[C@]12C=CC(=O)C=C1CC[C@@H]1[C@@H]2[C@@H](O)C[C@@]2(C)[C@H]1C[C@H]1O[C@@H](C3CCCCC3)O[C@]12C(=O)CCl	Non-Toxic	4.6 10^5No_unit	Dose-Dependent Effect			
C[C@]12C=CC(=O)C=C1CC[C@@H]1[C@@H]2[C@@H](O)C[C@@]2(C)[C@H]1C[C@H]1O[C@@H](C3CCCCC3)O[C@]12C(=O)CBr				Toxic	Active	
C[C@]12C=CC(=O)C=C1CC[C@@H]1[C@@H]2[C@@H](O)C[C@@]2(C)[C@H]1C[C@H]1O[C@@H](C3CCCCC3)O[C@]12C(=O)CO [DESISOBUTYRYLCICLESONIDE]			Dose-Dependent Effect		Active	Toxic
C[C@]12C=CC(=O)C=C1CC[C@@H]1[C@@H]2[C@@H](O)C[C@@]2(C)[C@H]1C[C@H]1O[C@@H](C3CCCCC3)O[C@]12C(=O)COS(C)(=O)=O					Active	Toxic
CN(C)CC(=O)[C@@]12O[C@H](C3CCCCC3)O[C@@H]1C[C@H]1[C@@H]3CCC4=CC(=O)C=C[C@]4(C)[C@H]3[C@@H](O)C[C@@]12C				Toxic		
C[C@]12C=CC(=O)C=C1CC[C@@H]1[C@@H]2[C@@H](O)C[C@@]2(C)[C@H]1C[C@H]1O[C@@H](C3CCCCC3)O[C@]12C(=O)CN						Toxic
C[C@]12C=CC(=O)C=C1CC[C@@H]1[C@@H]2[C@@H](O)C[C@@]2(C)[C@H]1C[C@H]1O[C@@H](C3CCCCC3)O[C@]12C(=O)CI				Toxic		
CC(C)C(=O)NCC(=O)[C@@]12O[C@H](C3CCCCC3)O[C@@H]1C[C@H]1[C@@H]3CCC4=CC(=O)C=C[C@]4(C)[C@H]3[C@@H](O)C[C@@]12C	Non-Toxic					
C[C@]12C=CC(=O)C=C1CC[C@@H]1[C@@H]2[C@@H](O)C[C@@]2(C)[C@H]1C[C@H]1O[C@@H](C3CCCCC3)O[C@]12C(=O)CN=[N+]=[N-]	Non-Toxic	2.1 10^5No_unit	Dose-Dependent Effect			
